In PMC3269312 (International journal of inorganic chemistry, 2011):

Columns and labels:
[1] = system: ct-DNA; conditions: cited from earlier work
[2] = system: ct-DNA; experiment: Fluorescence competition experiment with ethidium bromide; assay type: binding, calf
Summary of the method: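 Ethidium bromide is pre-bound to calf-thymus DNA, and the intercalated adduct is excited near 520 nm. Test compound is added as quencher, and the loss of adduct emission is followed. Relative fluorescence (F0/F) is plotted against quencher concentration per the Stern-Volmer equation, giving the quenching constant.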

Molecule | KEB, binding constant of EB to DNA [1] [M⁻¹] | KSV, Stern-Volmer quenching constant ([2]; EB-DNA adduct, λex = 520 nm, [EB] = 0.33 μM, [DNA] = 10 μM, 298 K) | apparent binding constant (Kapp) with ct-DNA ([2]; from [complex] at 50% of initial EB-DNA fluorescence, KEB = 1.2 × 10^6 M^−1) [M⁻¹]
CC[n+]1c(-c2ccccc2)c2cc(N)ccc2c2ccc(N)cc21 [EB, ethidium bromide] | 1.2e+06 |  | 
Zn(acnTSC)2Cl2 [Complex 1] |  | (7.48 ± 0.29) × 10^3 M^−1 | 3530
